Measurements: ChEMBL document CHEMBL4196128 (ACS Med Chem Lett, 2018)

What was measured:
[1] = Mean residence time in Beagle dog at 3 mg/kg, iv; type: ADME, organism-based, Canis lupus familiaris; settings: in vivo
In short: (§1)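 Intravenous dosing in male CD1 mice (10 mg/kg, n = 30), Sprague–Dawley rats (3 mg/kg, n = 3), beagle dogs (3 mg/kg, n = 3) and cynomolgus monkeys (1 mg/kg, n = 3). Vehicle was aqueous 20% hydroxypropyl-β-cyclodextrin. Mean residence time and steady-state volume of distribution were taken from plasma concentration–time profiles as mean parameters.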

[2] = Tmax in Beagle dog at 30 mg/kg, po; type: ADME, organism-based, Canis lupus familiaris; settings: in vivo
In short: (§2)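 Oral dosing in male CD1 mice (30 mg/kg, n = 27), Sprague–Dawley rats (10 mg/kg, n = 3), beagle dogs (30 mg/kg, n = 3) and cynomolgus monkeys (10 mg/kg, n = 3). Mean Tmax was read from plasma concentration–time data. Bioavailability was derived from oral AUC(0–∞) compared with intravenous AUC.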

Cavia porcellus = experiment: Cardiotoxicity in telemetered guinea pig assessed as changes in QRS interval at 30 to 100 mg/kg; type: toxicity, organism-based; settings: in vivo
In short: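 Telemetered guinea pigs were exposed at 30 and 100 mg/kg. Electrocardiographic PR, QRS and QT/QTc intervals were monitored for changes related to the test article, and exposure was referenced to total Cmax.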

Cytochrome P450 2D6 = Cytochrome P450 2D6 (Homo sapiens, UniProt P10635); experiment: Inhibition of CYP2D6 (unknown origin) preincubated followed by substrate addition; type: ADME
[3] = biological target: Mitogen-activated protein kinase 1 (Homo sapiens, UniProt P28482); experiment: Inhibition of ERK2 (unknown origin) using peptide substrate measured after 45 mins by IMAP assay
[4] = Volume of distribution at steady state in monkey at 1 mg/kg, iv; settings: cynomolgus monkey, in vivo, read-out: Vdss
Cytochrome P450 3A4 = Cytochrome P450 3A4 (Homo sapiens, UniProt P08684); experiment: Inhibition of CYP3A4 (unknown origin) preincubated followed by substrate addition; type: ADME
[5] = Tmax in monkey at 10 mg/kg, po; settings: cynomolgus monkey, in vivo
[6] = Protein binding in dog plasma at 10 uM; type: ADME, cell-free, Canis lupus familiaris; settings: read-out: PPB
[7] = biological target: T1, Mitogen-activated protein kinase; ERK1/ERK2 (Homo sapiens) (UniProt P27361+P28482); experiment: Inhibition of ERK1/2 phosphorylation in human A2058 cells after 24 hrs by Western blot analysis; type: cell-based
In short: (§3)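 A2058 melanoma cells were treated across a compound dose range. pERK1/2 and pRSK levels were detected by Western blot analysis.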

[8] = biological target: Mitogen-activated protein kinase 3 (Homo sapiens, UniProt P27361); experiment: Inhibition of ERK1 (unknown origin) using peptide substrate measured after 45 mins by IMAP assay
[9] = Clearance in monkey at 1 mg/kg, iv; settings: cynomolgus monkey, in vivo
[10] = Volume of distribution at steady state in Beagle dog at 3 mg/kg, iv; type: ADME, organism-based, Canis lupus familiaris; settings: in vivo, read-out: Vdss; in short: as §1
Cytochrome P450 2C19 = Cytochrome P450 2C19 (Homo sapiens, UniProt P33261); experiment: Inhibition of CYP2C19 (unknown origin) preincubated followed by substrate addition; type: ADME
[11] = Clearance in Beagle dog at 3 mg/kg, iv; type: ADME, organism-based, Canis lupus familiaris; settings: in vivo
In short: (§4)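 The compound was given intravenously as an aqueous solution in 20% hydroxypropyl-β-cyclodextrin. Animals were male CD1 mice (10 mg/kg, n = 30), Sprague–Dawley rats (3 mg/kg, n = 3), beagle dogs (3 mg/kg, n = 3) and cynomolgus monkeys (1 mg/kg, n = 3). Plasma concentration–time data gave mean AUC(0–∞), half-life, mean residence time, clearance and Vd,ss.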

[12] = Half life in monkey at 1 mg/kg, iv; settings: cynomolgus monkey, in vivo
HT-29 = experiment: Antiproliferative activity against human HT-29 cells harboring BRAF V600E/D mutant measured after 4 days; type: functional, cell-based; settings: HT-29, 96 h
hERG (KCNH2) [13] = biological target: T2, hERG (KCNH2) (Homo sapiens, UniProt Q12809); experiment: Inhibition of human ERG at 5 mg/ml by binding assay relative to control; set-up: dose or concentration left out as unconfirmed
Mus musculus = experiment: Oral bioavailability in CD1 mouse at 30 mg/kg; type: ADME, organism-based; settings: in vivo; in short: as §2
[14] = Volume of distribution at steady state in CD1 mouse at 10 mg/kg, iv; type: ADME, organism-based; settings: in vivo, read-out: Vdss; in short: as §1
hERG (KCNH2) [15] = biological target: T2, hERG (KCNH2); experiment: Inhibition of human ERG at 600 nM by voltage clamp method relative to control
[16] = Protein binding in monkey plasma at 10 uM; type: ADME, cell-free, Macaca mulatta; settings: rhesus monkey, read-out: PPB
[17] = Half life in Sprague-Dawley rat at 3 mg/kg, iv; type: ADME, organism-based; settings: in vivo; in short: as §4
[18] = Half life in Beagle dog at 3 mg/kg, iv; type: ADME, organism-based, Canis lupus familiaris; settings: in vivo; in short: as §4
[19] = biological target: T1, Mitogen-activated protein kinase; ERK1/ERK2 (Homo sapiens); experiment: Inhibition of ERK1/2 in human A2058 cells assessed as reduction in RSK phosphorylation after 24 hrs by Western blot analysis; type: cell-based; in short: as §3
Cytochrome P450 1A2 = biological target: T3, Cytochrome P450 1A2 (Homo sapiens, UniProt P05177); experiment: Inhibition of CYP1A2 (unknown origin) preincubated followed by substrate addition; type: ADME
T3 sequence (P05177 whole entry): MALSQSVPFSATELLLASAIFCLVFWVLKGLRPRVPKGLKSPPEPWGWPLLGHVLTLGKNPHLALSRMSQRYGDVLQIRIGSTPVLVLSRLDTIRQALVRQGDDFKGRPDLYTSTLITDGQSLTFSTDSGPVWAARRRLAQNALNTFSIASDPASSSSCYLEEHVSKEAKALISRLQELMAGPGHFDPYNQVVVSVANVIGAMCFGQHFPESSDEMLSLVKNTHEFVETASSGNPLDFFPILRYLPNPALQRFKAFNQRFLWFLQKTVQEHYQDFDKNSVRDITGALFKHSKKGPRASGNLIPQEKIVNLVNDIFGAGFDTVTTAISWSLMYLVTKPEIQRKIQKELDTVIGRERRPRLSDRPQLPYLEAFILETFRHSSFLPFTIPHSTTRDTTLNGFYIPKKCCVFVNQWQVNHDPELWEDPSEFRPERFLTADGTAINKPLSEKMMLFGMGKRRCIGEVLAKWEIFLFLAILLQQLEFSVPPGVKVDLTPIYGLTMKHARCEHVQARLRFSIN

T2 sequence (Q12809 whole entry): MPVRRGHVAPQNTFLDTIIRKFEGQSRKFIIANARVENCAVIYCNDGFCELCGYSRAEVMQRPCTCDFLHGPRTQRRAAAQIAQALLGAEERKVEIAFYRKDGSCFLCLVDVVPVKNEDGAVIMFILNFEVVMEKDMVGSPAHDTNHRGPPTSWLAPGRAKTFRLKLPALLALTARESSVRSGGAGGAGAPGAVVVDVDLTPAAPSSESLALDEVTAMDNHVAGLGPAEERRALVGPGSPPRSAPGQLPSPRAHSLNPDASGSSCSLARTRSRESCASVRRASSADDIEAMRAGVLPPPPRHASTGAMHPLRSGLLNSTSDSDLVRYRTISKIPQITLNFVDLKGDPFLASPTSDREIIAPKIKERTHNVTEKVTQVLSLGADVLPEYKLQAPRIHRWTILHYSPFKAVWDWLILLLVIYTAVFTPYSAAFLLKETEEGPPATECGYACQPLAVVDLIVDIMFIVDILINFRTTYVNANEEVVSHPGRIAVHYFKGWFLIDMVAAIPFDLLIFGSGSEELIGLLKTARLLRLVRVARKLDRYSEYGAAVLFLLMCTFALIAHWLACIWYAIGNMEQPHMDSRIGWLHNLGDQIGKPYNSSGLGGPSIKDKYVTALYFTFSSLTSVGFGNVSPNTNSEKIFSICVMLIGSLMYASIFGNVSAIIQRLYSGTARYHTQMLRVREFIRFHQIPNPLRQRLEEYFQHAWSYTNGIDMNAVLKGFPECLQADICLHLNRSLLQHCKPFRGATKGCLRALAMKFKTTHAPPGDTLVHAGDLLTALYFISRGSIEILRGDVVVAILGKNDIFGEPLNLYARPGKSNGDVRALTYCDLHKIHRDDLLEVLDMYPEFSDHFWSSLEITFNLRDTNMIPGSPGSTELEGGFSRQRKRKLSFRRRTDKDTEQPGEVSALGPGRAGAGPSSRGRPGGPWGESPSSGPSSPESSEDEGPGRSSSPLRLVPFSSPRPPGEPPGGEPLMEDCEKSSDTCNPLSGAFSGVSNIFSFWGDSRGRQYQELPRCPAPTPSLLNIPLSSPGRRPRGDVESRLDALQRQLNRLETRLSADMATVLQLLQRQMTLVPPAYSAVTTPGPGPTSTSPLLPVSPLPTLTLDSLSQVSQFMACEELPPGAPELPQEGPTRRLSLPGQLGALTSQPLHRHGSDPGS
T1 sequence (P27361 whole entry, looked up): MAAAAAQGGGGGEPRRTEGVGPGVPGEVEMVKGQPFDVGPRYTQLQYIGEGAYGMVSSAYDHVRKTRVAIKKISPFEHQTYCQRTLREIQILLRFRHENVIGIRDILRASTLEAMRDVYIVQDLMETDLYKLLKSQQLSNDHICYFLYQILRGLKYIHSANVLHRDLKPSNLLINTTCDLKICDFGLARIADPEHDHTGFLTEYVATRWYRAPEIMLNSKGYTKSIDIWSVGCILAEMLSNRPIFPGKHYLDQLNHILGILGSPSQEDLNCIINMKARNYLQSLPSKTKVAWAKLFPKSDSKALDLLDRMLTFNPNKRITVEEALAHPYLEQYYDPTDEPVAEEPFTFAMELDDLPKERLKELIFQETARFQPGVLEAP
T1 sequence (P28482 whole entry, looked up): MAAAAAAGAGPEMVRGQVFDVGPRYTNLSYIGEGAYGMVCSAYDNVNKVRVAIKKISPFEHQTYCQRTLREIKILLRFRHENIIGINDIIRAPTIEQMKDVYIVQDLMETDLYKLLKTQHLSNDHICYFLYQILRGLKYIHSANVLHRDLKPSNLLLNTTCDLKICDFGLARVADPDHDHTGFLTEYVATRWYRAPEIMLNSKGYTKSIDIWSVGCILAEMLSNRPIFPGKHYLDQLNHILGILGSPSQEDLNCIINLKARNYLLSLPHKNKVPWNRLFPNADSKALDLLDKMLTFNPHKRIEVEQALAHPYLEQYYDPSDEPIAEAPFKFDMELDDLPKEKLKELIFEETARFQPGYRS
Sequence of Mitogen-activated protein kinase 1 (P28482 whole entry): as the sequence (P28482 whole entry, looked up) above
Sequence of Mitogen-activated protein kinase 3 (P27361 whole entry): as the sequence (P27361 whole entry, looked up) above
Sequence of Cytochrome P450 2D6 (P10635 whole entry): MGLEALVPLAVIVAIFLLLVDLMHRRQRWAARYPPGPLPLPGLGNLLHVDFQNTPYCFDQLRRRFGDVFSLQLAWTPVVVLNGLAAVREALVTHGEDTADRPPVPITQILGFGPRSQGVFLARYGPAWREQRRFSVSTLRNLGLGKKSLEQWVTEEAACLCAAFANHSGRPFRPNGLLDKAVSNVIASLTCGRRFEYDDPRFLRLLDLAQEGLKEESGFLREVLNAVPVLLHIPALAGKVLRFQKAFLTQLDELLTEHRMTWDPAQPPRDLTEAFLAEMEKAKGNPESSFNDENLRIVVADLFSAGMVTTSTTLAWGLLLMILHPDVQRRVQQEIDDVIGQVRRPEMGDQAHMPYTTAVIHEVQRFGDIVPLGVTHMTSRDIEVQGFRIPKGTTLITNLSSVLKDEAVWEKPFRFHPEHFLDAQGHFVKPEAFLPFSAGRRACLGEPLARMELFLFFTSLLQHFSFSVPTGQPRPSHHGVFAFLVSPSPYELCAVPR
Sequence of Cytochrome P450 2C19 (P33261 whole entry): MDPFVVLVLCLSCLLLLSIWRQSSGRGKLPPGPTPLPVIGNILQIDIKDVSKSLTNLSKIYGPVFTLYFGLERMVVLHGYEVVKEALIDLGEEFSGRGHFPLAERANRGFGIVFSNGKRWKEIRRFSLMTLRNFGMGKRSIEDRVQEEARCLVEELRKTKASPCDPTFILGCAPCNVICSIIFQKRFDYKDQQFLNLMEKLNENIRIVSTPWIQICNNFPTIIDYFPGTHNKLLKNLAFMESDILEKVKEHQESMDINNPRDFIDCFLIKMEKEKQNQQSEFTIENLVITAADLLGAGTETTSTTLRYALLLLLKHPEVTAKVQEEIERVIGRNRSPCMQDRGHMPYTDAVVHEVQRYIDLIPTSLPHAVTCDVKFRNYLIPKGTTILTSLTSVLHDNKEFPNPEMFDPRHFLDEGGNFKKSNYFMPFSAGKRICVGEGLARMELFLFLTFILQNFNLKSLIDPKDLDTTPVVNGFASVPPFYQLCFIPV
Sequence of Cytochrome P450 3A4 (P08684 whole entry): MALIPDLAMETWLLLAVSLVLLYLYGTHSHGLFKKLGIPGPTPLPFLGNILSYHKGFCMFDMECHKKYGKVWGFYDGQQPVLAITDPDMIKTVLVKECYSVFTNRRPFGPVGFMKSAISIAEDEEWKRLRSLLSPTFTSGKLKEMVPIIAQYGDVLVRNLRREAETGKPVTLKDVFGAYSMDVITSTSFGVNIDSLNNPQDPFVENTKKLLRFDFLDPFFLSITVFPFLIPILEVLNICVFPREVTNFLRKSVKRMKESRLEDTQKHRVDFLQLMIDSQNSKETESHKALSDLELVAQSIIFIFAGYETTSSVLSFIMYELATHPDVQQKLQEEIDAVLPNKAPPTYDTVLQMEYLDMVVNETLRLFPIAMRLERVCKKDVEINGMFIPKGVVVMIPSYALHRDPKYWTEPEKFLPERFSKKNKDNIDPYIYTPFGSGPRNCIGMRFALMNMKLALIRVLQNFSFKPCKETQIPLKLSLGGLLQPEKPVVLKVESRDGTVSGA

- MRT [1]: 4 h
- Tmax [2]: 4 h
- inhibition (INH) (Cytochrome P450 2D6): Not Active
- IC50 [3]: 7 nM
- Vd [4]: 2 L/kg
- IC50 (Cytochrome P450 3A4): 1700 nM
- Tmax [5]: 1.4 h
- fraction unbound at 10 µM [6]: < 0.01
- inhibition [7]: Dose-dependent effect
- IC50 [8]: 20 nM
- clearance [9]: 17.9 mL/min/kg
- Vd [10]: 0.9 L/kg
- inhibition (INH) (Cytochrome P450 2C19): Not Active
- clearance [11]: 3.9 mL/min/kg
- half-life [12]: 1.3 h
- IC50 (HT-29): 51 nM
- F (Mus musculus): 80%
- Vd [14]: 3.3 L/kg
- fraction unbound at 10 µM [16]: < 0.01
- half-life [17]: 1.6 h
- half-life [18]: 2.8 h
- inhibition [19]: Dose-dependent effect
- inhibition (INH) (Cytochrome P450 1A2): Not Active
Structure (SMILES): CS[C@@]1(C(=O)Nc2ccc3[nH]nc(-c4ccc(OC(C)C)nc4)c3c2)CCN(CC(=O)N2CC=C(c3ccc(-c4ncn(C)n4)cc3)CC2)C1 [MK-8353]
- Activity (Cavia porcellus): Non-Toxic
- inhibition (hERG (KCNH2) [13]): 6%
- inhibition at 0.6 µM (hERG (KCNH2) [15]): 16%
